Results from ChEMBL document CHEMBL4043308 (J Med Chem, 2018).
Active and inactive are the calls of the source. The rule behind the calls is not given here.

Key:
Autotaxin [1] = target: T1, Autotaxin (Mus musculus, UniProt Q9R1E6); assay: Inhibition of mouse ATX-beta using LPC 16:0 as substrate by Amplex Red PLD assay
Autotaxin [2] = target: T1, Autotaxin; assay: Inhibition of mouse ATX-beta using LPC 18:0 as substrate by Amplex Red PLD assay
Autotaxin [3] = target: T1, Autotaxin; assay: Inhibition of recombinant mouse ATX expressed in HEK293 cells using FS3 as substrate preincubated for 15 mins followed by substrate addition measured after 30 mins
Autotaxin [4] = target: T1, Autotaxin; assay: Inhibition of recombinant mouse ATX expressed in HEK293 cells using LPC 17:0 as substrate after 30 mins by LC-MS/MS method
Rattus norvegicus = species: Rattus norvegicus; assay: animal or person; settings: Lewis, po, 4 h, read-out: INH
Mus musculus [5] = assay: Antifibrotic activity in BLM-induced C57BL/6 mouse pulmonary fibrosis model assessed as improvement in lung architecture at 30 mg/kg, ip qd administered 15 days starting 1 day prior to BLM installation by hematoxylin/eosin staining-based microscopic method; format: functional, organism-based
Summary of the method: (§1)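 Bleomycin model: mice 8–10 weeks, 0.01 U orotracheal bleomycin on day 0, 30 mg/kg ip daily from day −1 to 14 (PBS/5% Tween 80 vehicle), killed day 15. Lungs were fixed in 10% neutral buffered formalin, paraffin-embedded, cut at 4 μm and H&E-stained. Sections were examined by light microscopy at ×100–×300.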

Mus musculus [6] = assay: Antifibrotic activity in BLM-induced C57BL/6 mouse pulmonary fibrosis model assessed as decrease in contiguous fibrotic walls at 30 mg/kg, ip qd administered 15 days starting 1 day prior to BLM installation by hematoxylin/eosin staining-based microscopic method; format: functional, organism-based; summary of the method: as §1
Mus musculus [7] = assay: Antifibrotic activity in BLM-induced C57BL/6 mouse pulmonary fibrosis model assessed as decrease in fibrotic lesions at 30 mg/kg, ip qd administered 15 days starting 1 day prior to BLM installation by hematoxylin/eosin staining-based microscopic method; format: functional, organism-based; summary of the method: as §1
Mus musculus [8] = assay: Antifibrotic activity in BLM-induced C57BL/6 mouse pulmonary fibrosis model assessed as decrease in inflammatory cell influx in bronchoalveolar lavage fluid at 30 mg/kg, ip qd administered 15 days starting 1 day prior to BLM installation by trypan blue assay relative to control; format: functional; set-up: scale not given: the % may be the effect or the level left
Summary of the method: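 Mice (C57BL/6, 8–10 weeks) had orotracheal bleomycin 0.01 U on day 0 and ip dosing at 30 mg/kg daily from day −1 to 14, n = 10. On day 15, lungs were lavaged 3 × 1 mL 0.9% NaCl. BALF was spun at 1200 rpm for 10 min, and pellet cells were counted with 0.4% trypan blue (×10^5 cells/mL). Means ± SE.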

Mus musculus [9] = assay: Antifibrotic activity in BLM-induced C57BL/6 mouse pulmonary fibrosis model assessed as decrease in total protein concentration in bronchoalveolar lavage fluid at 30 mg/kg, ip qd administered 15 days starting 1 day prior to BLM installation by Bradford protein assay relative to control; format: functional, organism-based
Summary of the method: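 BALF total protein was measured after orotracheal bleomycin (0.01 U, day 0) and 30 mg/kg ip daily dosing from day −1 to 14. Lavage was done on day 15 with 3 × 1 mL saline, and the supernatant was stored at −80 °C. OD readings were converted to mg/mL using a BSA standard curve (0–2 mg/mL). Means ± SE, paired t test.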

Mus musculus [10] = assay: Antifibrotic activity in BLM-induced C57BL/6 mouse pulmonary fibrosis model assessed as decrease in soluble collagen concentration in bronchoalveolar lavage fluid at 30 mg/kg, ip qd administered 15 days starting 1 day prior to BLM installation by Sirius Red assay; format: functional, organism-based
Summary of the method: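 Day-15 BALF from bleomycin-challenged mice given ip drug at 30 mg/kg daily from day −1 to 14. BALF (100 μL) was diluted in 1 mL 0.5 M acetic acid, mixed with an equal volume of Sirius Red (120 μg/mL in 0.5 M acetic acid) and held 30 min at room temperature. After centrifugation, supernatant A540 was read against a rat-tail collagen I standard (0–500 μg/mL).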

Mus musculus [11] = assay: Antifibrotic activity in BLM-induced C57BL/6 mouse pulmonary fibrosis model assessed as decrease in ATX activity in bronchoalveolar lavage fluid at 30 mg/kg, ip qd administered 15 days starting 1 day prior to BLM installation by TOOS activity assay; format: functional, organism-based
Summary of the method: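 Male and female C57BL/6 mice (8–10 weeks) got 0.01 U bleomycin in 50 μL saline orotracheally on day 0. Dosing was 30 mg/kg ip once daily from day −1 to 14 in PBS/5% Tween 80 (n = 10). Lungs were lavaged three times with 1 mL saline on day 15. BALF lysoPLD activity was measured by TOOS assay (nmol/min/mL). Means ± SE.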

[12] = Plasma concentration in BLM-induced C57BL/6 mouse pulmonary fibrosis model at 30 mg/kg, ip qd administered 15 days starting 1 day prior to BLM installation measured 1 hr post last dose by LC-MS/MS method; format: ADME, organism-based
Summary of the method: (§2)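 Bleomycin-challenged C57BL/6 mice received 30 mg/kg ip daily from day −1 to 14. Blood was taken 1, 3 and 6 h after the last dose into EDTA (pH 8, final 50 mM). It was centrifuged at 2000g for 20 min at 4 °C, and plasma was stored at −80 °C. Plasma drug levels were quantified by LC–MS/MS (ng/mL).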

Plasma = assay: Plasma concentration in BLM-induced C57BL/6 mouse pulmonary fibrosis model at 30 mg/kg, ip qd administered 15 days starting 1 day prior to BLM installation measured 3 to 6 hrs post last dose by LC-MS/MS method; format: ADME, organism-based; settings: in vivo; summary of the method: as §2

| SMILES | IC50 (Autotaxin [1]) [µM] | other results |
| --- | --- | --- |
| COC(=O)[C@H](CCCC(=O)NO)NC(=O)CCCCC(=O)Nc1ccccc1 | 0.05 | – |
| COC(=O)[C@H](CCC(=O)NO)NC(=O)CCCCNC(=O)c1ccccc1 | > 5 | – |
| CCCCCCCCc1ccc(C(=O)Nc2ccc(CC(=O)NO)cc2)cc1 | > 5 | – |
| COC(=O)[C@H](CCCC(=O)NO)NC(=O)CCCCCCc1ccccc1 | > 5 | – |
| O=C(Cc1ccc(NC(=O)CCCCC(=O)Nc2ccccc2)cc1)NO | – | IC50 (Autotaxin [2]): 0.2 µM |
| O=C(Cc1ccc(NC(=O)CCCCc2ccc(-c3ccccc3)cc2)cc1)NO | > 5 | – |
| O=C(CCCCC(=O)Nc1ccc(B(O)O)cc1)Nc1ccccc1 | 0.7 | IC50 (Autotaxin [2]): 4 µM |
| O=C(CCCCC(=O)Nc1ccc(CC(=O)C(F)(F)C(F)(F)F)cc1)Nc1ccccc1 | 3 | IC50 (Autotaxin [2]): 0.5 µM |
| CCOc1ccc(NC(=O)CCCCC(=O)N[C@@H](CCC(=O)NO)C(=O)OC)cc1 | > 5 | – |
| O=C(CCN1CCN(C(=O)OCc2cc(Cl)cc(Cl)c2)CC1)c1ccc2[nH]c(=O)oc2c1 | – | IC50 (Autotaxin [3]): 0.0028 µM; IC50 (Autotaxin [4]): 0.0017 µM; inhibition in vivo at 30 mg/kg (Rattus norvegicus): > 95% |
| CCCCCCCCCC(=O)Nc1ccc(CC(=O)NO)cc1 | > 5 | – |
| CCCC[C@@H](CCCC(=O)NO)NC(=O)CCCCC(=O)Nc1ccccc1 | – | Activity (Mus musculus [5]): Active; Activity (Mus musculus [6]): Active; Activity (Mus musculus [7]): Active; Activity (Mus musculus [8]): 50%; Activity (Mus musculus [9]): Active; Activity (Mus musculus [10]): Active; Activity (Mus musculus [11]): Active; concentration at 1 h [12]: 70 ng/mL; Cp (Plasma): 35 ng/mL |
| COC(=O)[C@H](CCC(=O)NO)NC(=O)CCCCC(=O)Nc1ccc(F)cc1 | > 5 | – |
| COC(=O)[C@H](CCC(=O)NO)NC(=O)CCCCC(=O)Nc1ccc(OC)cc1 | 4.5 | – |
| O=C(Cc1ccc(NC(=O)CCCCNC(=O)c2ccc(F)cc2)cc1)NO | > 5 | – |
| O=C(CC[C@H](NC(=O)CCCCC(=O)Nc1ccccc1)C(=O)NO)NO | > 5 | – |
| O=C(O)Cc1ccc(NC(=O)CCCCC(=O)Nc2ccccc2)cc1 | > 5 | – |
| COC(=O)[C@H](CCC(=O)NO)NC(=O)CCCCC(=O)Nc1ccccc1 | 0.4 | – |
